From PubChem BioAssay
Activity calls are given as the source filed them.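 How the source made its calls, unless noted: active means visually confirmed hit in the image check and inhibition above 20%; inconclusive means visually confirmed hit but inhibition not above 20%; inactive means no visual hit in the image check.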

Legend:
[1] = inhibitors of TNFa-induced NFkB p65 translocation, primary screen, imaging, HUVEC, MLSMR starter and 10KST1 sets (AID 438;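 active means inhibition above 20% together with a positive visual image hit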;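 further: compound added about 3h40 before a 20 min TNFalpha stimulation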;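 on inhibition: signal is the nuclear over cytoplasmic p65 intensity ratio per well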); conditions: HUVEC TNFa-induced p65 nuclear translocation; cell count: measured here: nuclei count (cytotoxicity indicator), at 2.08 µM; inhibition: at 2 µM, stronger effect = higher value, 0% TNFa-plus-vehicle, 100% no-TNFa wells
[2] = reduction of polyQ htt aggregates in cells – imaging, exon1htt(103Q)mCFP cells, high-content imaging, primary screen (AID 483;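 active means visual image review flags a hit and inhibition of aggregation exceeds 20%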;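 further: compound exposure lasted 3 days before fixation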;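 on nuclei count: percent of the per-plate median nuclei count of sample wells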); conditions: exon1htt(103Q)mCFP cell line, aggregate imaging, at 2 µM; inhibition of aggregation: stronger effect = higher value; nuclei count: measured here: cell count, toxicity
[3] = endothelial E-selectin expression blockers – imaging, HUVEC, immunofluorescence, MLSMR starter and 10KST1 sets, primary screen (AID 487); conditions: HUVEC TNFalpha-induced E-selectin immunofluorescence imaging, at 2 µM; inhibition: stronger effect = higher value; nuclei count: measured here: cell number, toxicity;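 on inhibition: signal is fraction of cell area covered by stained E-selectin grains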;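 on nuclei count: 100% = median nuclei count of all wells on the same plate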
[4] = target: Voltage-gated potassium channel subunit beta-2 (Rattus norvegicus) (UniProt P62483); test: inhibitors of rat Kvbeta2 reductase activity – biochemical, NADPH fluorescence, primary screen (AID 622;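 active means fluorescence slope higher than the sample average by over 3 SD, cut at about -0.22 in these data, passing the limit was not always enough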;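 further: slope of raw intensity against log time taken from 70 to 1610 s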); conditions: recombinant KvBeta, 4-cyanobenzaldehyde reduction, at 10 µM, stronger effect = higher value
[5] = target: Voltage-gated potassium channel subunit beta-2 (Rattus norvegicus) (UniProt P62483); test: enhancers of rat Kvbeta2 NADPH turnover – biochemical, NADPH fluorescence, primary screen (AID 623;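 active means NADPH fluorescence slope more negative than the mean of all samples by about 3 SD, 99.7% confidence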;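 further: fluorescence intensity change per second fitted from 20 to 320 s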); conditions: Recombinant KvBeta, NADPH fluorescence decrease slope, 10 min; at 10 µM; stronger effect = lower value
[6] = target: Muscarinic acetylcholine receptor M4 (Homo sapiens) (UniProt P08173); test: M4-linked GIRK flux change, two-sided – cell-based, HEK293 M4/GIRK, thallium flux, BTC-AM, M4 allosteric agonist project, primary screen (AID 625;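 active means fluorescence slope after compound addition differing from the mean of all tested samples at 99.7% confidence, mostly higher but some lower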;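 further: thallium influx through GIRK channels coupled to M4 in HEK293 cells with BTC-AM dye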); conditions: at 10 µM, actives lie on both sides
In short: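 Assay system: HEK293 cells with M4 receptor and GIRK channels / Controls: carbachol and DMSO controls / Schedule: 1 h dye loading, 2 min kinetic read / Technique: kinetic fluorescence with BTC-AM dye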

[7] = blockers of RIG-like receptor reporter activation – cell-based, Sendai virus stimulus, luciferase, 10K MLSCN set, TLR/RLR signaling modifier project, primary screen (AID 602276;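 active means inhibition at or above 50% at 10 µM; inactive means inhibition below 50%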;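 further: firefly luciferase from ISG56 promoter only with Renilla not read in this screen; 0% = Sendai virus plus DMSO and 100% = medium plus DMSO without virus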); conditions: HEK293 RL24 IRF3 luciferase reporter, at 10 µM, stronger effect = higher value
[8] = TLR3 IRF3 reporter activation blockers – cell-based, poly I:C stimulus, luciferase, 10K MLSCN set, primary screen (AID 602277;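 active means inhibition of the reporter signal at or above 50%; inactive means inhibition below 50%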); conditions: HEK293-TLR3 RL24 IRF3 luciferase reporter, at 10 µM, stronger effect = higher value

Chain of Muscarinic acetylcholine receptor M4 (Homo sapiens) (P08173 whole entry, looked up): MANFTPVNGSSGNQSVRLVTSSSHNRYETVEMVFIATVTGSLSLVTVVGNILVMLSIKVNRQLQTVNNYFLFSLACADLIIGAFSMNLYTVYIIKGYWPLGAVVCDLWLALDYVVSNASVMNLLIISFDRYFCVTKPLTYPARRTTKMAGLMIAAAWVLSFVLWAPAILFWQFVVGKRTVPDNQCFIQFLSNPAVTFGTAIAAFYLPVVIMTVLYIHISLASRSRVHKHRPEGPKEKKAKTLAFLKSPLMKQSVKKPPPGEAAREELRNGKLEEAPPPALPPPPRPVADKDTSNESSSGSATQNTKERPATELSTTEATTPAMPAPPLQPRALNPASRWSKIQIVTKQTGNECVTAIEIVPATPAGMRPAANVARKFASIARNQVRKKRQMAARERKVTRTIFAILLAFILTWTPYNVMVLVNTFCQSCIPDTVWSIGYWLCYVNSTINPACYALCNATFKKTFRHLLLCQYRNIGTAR
Chain of Voltage-gated potassium channel subunit beta-2 (Rattus norvegicus) (P62483 whole entry, looked up): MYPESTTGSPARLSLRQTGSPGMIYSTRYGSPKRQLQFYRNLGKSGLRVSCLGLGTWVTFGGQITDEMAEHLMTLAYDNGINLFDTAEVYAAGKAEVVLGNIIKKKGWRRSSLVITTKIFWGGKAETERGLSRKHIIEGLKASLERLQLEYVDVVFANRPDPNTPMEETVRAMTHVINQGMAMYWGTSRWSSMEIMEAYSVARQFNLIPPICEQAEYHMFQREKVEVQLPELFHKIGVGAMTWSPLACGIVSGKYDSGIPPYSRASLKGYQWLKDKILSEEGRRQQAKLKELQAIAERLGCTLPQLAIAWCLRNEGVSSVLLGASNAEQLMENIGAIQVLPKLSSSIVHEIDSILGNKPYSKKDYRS

| Compound | cell count [1] | inhibition [1] | inhibition of aggregation [2] | nuclei count [2] [%] | inhibition [3] | nuclei count [3] [%] | fluorescence slope [4] | NADPH fluorescence slope [5] | fluorescence slope [6] | inhibition [7] | inhibition [8] |
| --- | --- | --- | --- | --- | --- | --- | --- | --- | --- | --- | --- |
| O=C(c1ccccc1)c1coc2ccc(O)c(CN3CCOCC3)c12 | 651 | -5.8% (inactive) | 8.4% (inactive) | 77.4 | 1.5% (inactive) | 102 | -0.577 (inactive) | 3.5e-06 (inactive) | 0.00407 (inactive) | 14.5% (inactive) | 18.2% (inactive) |
| O=S(=O)(CCOc1ccccc1)c1nc2ccccc2[nH]1 | 332 | -11.8% (inactive) | -12.8% (inactive) | 99.9 | -77.3% (inactive) | 106 | -0.566 (inactive) | -9e-05 (inactive) | 0.00411 (inactive) | 19.7% (inactive) | 13.7% (inactive) |
| COc1ccc(CCNC(=O)c2cc(-c3cc(C)c(C)cc3O)n[nH]2)cc1OC | 434 | 2.8% (inactive) | 8.6% (inactive) | 88.9 | -83.7% (inactive) | 145 | -0.444 (inactive) | -0.000364 (inactive) | 0.00555 (inactive) | 9.16% (inactive) | 9.05% (inactive) |
| COc1ccc(S(=O)(=O)n2ccnc2)c2cccnc12 | 442 | -21.1% (inactive) | 1% (inactive) | 82 | 20.6% (inactive) | 85.1 | -0.358 (inactive) | 7.3e-05 (inactive) | 0.00671 (inactive) | 0.31% (inactive) | 8.74% (inactive) |
| CCn1c(=O)cc(OCC(=O)NCCCN2CC(C)CC(C)C2)c2ccccc21 (stereo not drawn) | 395 | -5.5% (inactive) | -18.3% (inactive) | 111 | -25% (inactive) | 123 | -0.511 (inactive) | -0.000129 (inactive) | 0.00485 (inactive) | 69.4% (active) | 55.8% (active) |
| CCNc1nc(NC(C)C)nc(N(C#N)CCOc2ccc(Cl)cc2Cl)n1 | 603 | -8.6% (inactive) | 20.7% (inactive) | 98.5 | -123% (inactive) | 96.3 | -0.446 (inactive) | -3.7e-05 (inactive) | 0.00644 (inactive) | 15.5% (inactive) | -2.09% (inactive) |
| O=C(NC1CC2CCC1C2)C1COc2ccccc2O1 (stereo not drawn) | 297 | -3.7% (inactive) | 1.9% (inactive) | 89.3 | 18.8% (inactive) | 97.5 | -0.46 (inactive) | -3.9e-05 (inactive) | 0.00453 (inactive) | 0.357% (inactive) | -2.86% (inactive) |
| Cc1ccc(C(=O)NC2CC3CCCC(C2)N3C(=O)NC2CCCCC2)cc1 (stereo not drawn) | 391 | -5% (inactive) | 0.8% (inactive) | 98.7 | -32.5% (inactive) | 80.8 | -0.559 (inactive) | 5.4e-08 (inactive) | 0.00417 (inactive) | -0.377% (inactive) | 9.12% (inactive) |
